Laboratory results reported in article PMC5045767 (Bioorganic & medicinal chemistry, 2016).
≈ marks a conversion by molar mass, not a printed value. Entries after “also recorded” stand apart in the source; their conditions may differ. Like-named read-outs stand apart in the source and are kept apart here.

How the values were obtained:
S. aureus strains = experiment: MIC over the panel of S. aureus strains; type: cell-based
HEK-293 = experiment: mammalian cytotoxicity; type: cell-based; conditions: for difference between cytotoxic concentration and MIC values: HEK-293 vs MRSA strains, depending on the strain; for cytotoxicity (significant = >20% cell death): up until 10 μg/mL, HEK-293
MRSA S22 (strain W) = experiment: time-kill assay; type: cell-based, S. aureus; conditions: 4× MIC, over 24 h
[1] = system: S. epidermidis ATCC 35984 (strain AC); experiment: membrane disruption, propidium iodide staining; type: cell-based; conditions: 1× and 4× MIC
How it was run: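 Membrane integrity was assessed by propidium iodide uptake, with red-stained cells scored as membrane-compromised. […] Controls: untreated and aminoglycoside-treated cells (negative), and a tobramycin derivative carrying a C14 linear alkyl thioether at the 6″-position (positive).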

[2] = system: S. epidermidis ATCC 35984 (strain AC); experiment: ROS production, DCFH-DA staining; type: cell-based; conditions: 1× and 4× MIC, 1 h at 37 °C
How it was run: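 Untreated cells served as negative control and 1 mM H2O2 as positive control. Cells were then stained with DCFH-DA (40 μg/mL) and examined by fluorescence microscopy.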

E. faecium BM4105-RF = experiment: MIC, broth double dilution; type: cell-based; conditions: Enterococcus faecium, BM4105RF, strain AF = E. faecium BM4105-RF
[3] = MIC broth double-dilution assay with the inoculum size of the time-kill assays; type: cell-based; conditions: inoculum 1×10^6 CFU/mL
[4] = system: S. aureus ATCC 6538 (strain A); conditions: 2 μg/mL; cited from earlier work
[5] = solubility in liquid Mueller-Hinton medium; type: physicochemical
[6] = system: murine red blood cells (mRBCs); experiment: hemolytic assay; type: cell-based, mouse; conditions: compared to ebselen / among ebsulfur analogues tested
S. aureus ATCC 25923 = experiment: MIC, broth double dilution; type: cell-based; conditions: Staphylococcus aureus, ATCC25923, strain B = S. aureus ATCC 25923
MRSA NRS77 = experiment: MIC, broth double dilution; type: cell-based, S. aureus; conditions: Staphylococcus aureus, MRSA|NRS77, strain T = MRSA NRS77
NorA, efflux pump = conditions: NorA inhibitor; cited from earlier work
[7] = system: S. aureus ATCC 6538 (strain A); experiment: reduction of established biofilm; type: cell-based; conditions: 1× to […] MIC tested, concentration not given

SMILES	cytotoxicity (significant = >20% cell death) (HEK-293)	membrane disruption (PI uptake) [1]	ROS production (DCFH-DA) [2]	MIC (E. faecium BM4105-RF)	MIC values with time-kill inoculum size compared with standard MIC [3]	also measured
CC(C)c1ccc(-n2sc3ccccc3c2=O)cc1 [2e]	did not display any significant cytotoxicity					improvement in MIC values when compared to the parent compound 2a (S. aureus strains): up to 16 fold; difference between cytotoxic concentration and MIC values (HEK-293): up to 40 fold
O=c1c2ccccc2sn1-c1ccccc1 [2a, 2-phenyl-1,2-benzisothiazol-3(2H)-one]		no sign of membrane disruption	led to production of ROS	2 to 7.8 mg/L (≈ 8.8 to 34.3 µM)		reduction of bacterial load (MRSA S22 (strain W)): 1.5 orders of magnitude
CCCCCCn1sc2ccccc2c1=O [3b]		no sign of membrane disruption	led to production of ROS			reduction of bacterial load (MRSA S22 (strain W)): 1.5 orders of magnitude
O=c1c2ccccc2[se]n1-c1ccccc1 [Ebselen, 2-phenyl-1,2-benzisoselenazol-3(2H)-one, reference compound]	very similar	no sign of membrane disruption	led to production of ROS		remained identical	biofilm reduction [4]: approximately 60%
O=c1c2ccccc2sn1-c1ccccn1 [2m]						solubility [5]: soluble enough for biological testing
COc1cc(OC)cc(-n2sc3ccccc3c2=O)c1 [2k]				2 to 7.8 mg/L (≈ 6.96 to 27.1 µM)		
O=c1c2ccccc2sn1-c1cccc(Br)c1 [2g]					remained identical	
CC(C)c1cccc(-n2sc3ccccc3c2=O)c1 [2h]	did not display any significant cytotoxicity			2 to 7.8 mg/L (≈ 7.42 to 29 µM)	remained identical	improvement in MIC values when compared to the parent compound 2a (S. aureus strains): up to 16 fold; hemolytic activity, comparison [6]: less hemolytic when compared to ebselen; also recorded: least hemolytic; difference between cytotoxic concentration and MIC values (HEK-293): up to 40 fold
NCC[C@H](O)C(=O)N[C@@H]1C[C@H](N)[C@@H](O[C@H]2O[C@H](CN)[C@@H](O)[C@H](O)[C@H]2O)[C@H](O)[C@H]1O[C@H]1O[C@H](CO)[C@@H](O)[C@H](N)[C@H]1O [AMK, amikacin, reference compound]				≥ 125 mg/L	remained identical	MIC (S. aureus ATCC 25923): ≤ 0.5 mg/L; MIC (MRSA NRS77): ≤ 0.5 mg/L
O=[N+]([O-])c1ccc2[nH]c(-c3ccccc3)cc2c1 [5-nitro-2-phenyl-(1H)-indole]						IC50 (NorA, efflux pump): < 5 µM
O=c1c2ccccc2sn1-c1cccc2ccccc12 [2l]	did not display any significant cytotoxicity					
CCCCCCCCn1sc2ccccc2c1=O [3c]		no sign of membrane disruption	led to production of ROS			reduction of bacterial load (MRSA S22 (strain W)): 1.5 orders of magnitude; biofilm reduction [7]: low to no biofilm reduction; hemolytic activity, comparison [6]: less hemolytic when compared to ebselen
